This is a sample that favours compounds with a hit; in the whole collection about 1.9% have one here.
M5 PAM: positive allosteric modulators of human muscarinic M5 receptor; P08912; CHO-K1 hM5, Fluo-8 calcium, ACh EC20 PAM; 0% = ACh EC20, 100% = ACh EC100; activation, % at 3 µM; 360,000 compounds, 0.3% hits;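 active means activation above the run cutoff, the mean activation of all test compounds plus 3 SD, cut at about 18% in these data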
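System: CHO-K1 hM5 cells. Reagent: acetylcholine, EC20 level. Compound dosing: single dose, 3 µM nominal final test concentration. Timing: Post-acetylcholine fluorescence recording 140 s. Detection: Fluo-8 calcium fluorescence. Read-out: % activation, ACh-normalized. Benchmarks: ACh EC20 and EC100 wells. Repeats: singlicate, one well per test compound.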
M4 ag: CHRM4 agonism in calcium assay | P08173 | CHO-K1 hM4/Gqi5, Fluo-8 calcium fluorescence; vehicle 0%, full acetylcholine response 100% | activation, % at 3 µM | 360,000 compounds, 0.14% hits | AID 624127;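 active means activation above the run mean over all test wells plus 3 SD, cut at about 32% in these data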;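 further: peak over basal fluorescence ratio per well then scaled between controls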
Target sequence (P08173 whole entry, looked up): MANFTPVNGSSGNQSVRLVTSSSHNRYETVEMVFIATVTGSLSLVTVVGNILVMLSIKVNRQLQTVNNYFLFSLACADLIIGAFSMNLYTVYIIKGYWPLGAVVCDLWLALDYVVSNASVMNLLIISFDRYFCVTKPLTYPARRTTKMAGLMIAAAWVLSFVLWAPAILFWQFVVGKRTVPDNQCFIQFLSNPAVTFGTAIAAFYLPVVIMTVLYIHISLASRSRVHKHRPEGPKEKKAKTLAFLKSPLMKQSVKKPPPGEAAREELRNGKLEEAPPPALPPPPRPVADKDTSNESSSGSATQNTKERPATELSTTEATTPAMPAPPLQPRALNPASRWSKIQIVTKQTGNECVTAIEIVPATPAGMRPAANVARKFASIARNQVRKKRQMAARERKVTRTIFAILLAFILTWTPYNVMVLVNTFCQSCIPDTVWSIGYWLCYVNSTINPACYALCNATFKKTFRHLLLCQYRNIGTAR
CHRM4 antagonist: blocks acetylcholine activation of human M4 receptor | CHO-hM4 cells, ACh EC80, Fluo-8 calcium fluorescence | inhibition, % at 3 µM | 360,000 compounds, 0.73% hits | AID 624125;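 active means inhibition above its plate's cutoff, the mean inhibition of sample wells plus 3 SD, cut at about 27% in these data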
CHRM5 agonist: agonists of human muscarinic M5 receptor (CHRM5); P08912; CHO-K1 hM5 cells, Fluo-8 calcium fluorescence; 0% DMSO wells, 100% maximal acetylcholine response; activation, % at 3 µM; 360,000 compounds, 0.19% hits;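 active means activation above the run's mean over test compounds plus 3 SD, cut at about 23% in these data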;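 further: signal is peak over basal fluorescence ratio across the kinetic read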
M5 antag: blocks acetylcholine activation of human M5 receptor. P08912. CHO-hM5 cells, Fluo-8 calcium fluorescence, ACh EC80. inhibition, % at 3 µM. 360,000 compounds, 0.59% hits. AID 624040;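 active means inhibition above a per-plate cutoff, the mean of that plate's test compounds plus 3 SD, cut at about 27% in these data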
M4 PAM: positive allosteric modulators of human muscarinic M4 receptor; 360,000 compounds, 0.4% hits; CHO-K1 hM4/Gqi5, Fluo-8 calcium fluorescence, ACh EC20; 0% = ACh EC20, 100% = maximal ACh; activation, % at 3 µM;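 active means activation above its plate's cutoff, the mean activation of sample wells plus 3 SD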
Numbers stand for hits; 0 = inactive.

SMILES	M5 PAM	M4 ag	CHRM4 antagonist	CHRM5 agonist	M5 antag	M4 PAM
Cc1nn(-c2ccccc2)c(-c2ccccc2[N+](=O)[O-])c1CC#N	0	0	0	0	0	0
N#CCCn1cc(C(=O)CN2C(=O)NC3(CCc4ccccc43)C2=O)c2ccccc21 (stereo not drawn)	0	0	0	0	0	0
CCn1c(SCC(=O)N2CCCCC2C)nnc1-c1ccco1 (stereo not drawn)	0	0	0	0	0	0
C=CS(=O)(=O)N(Cc1ccccc1)[C@H](CO)CC(C)C	0	0	0	0	0	0
CCc1nc(SCc2ccc(Cl)cc2)n[nH]1	0	0	0	0	0	0
O=[N+]([O-])c1cc(C(F)(F)F)ccc1SCC(O)CO (stereo not drawn)	26	0	0	0	0	0
CCCn1c(SCC(=O)Nc2cccc(S(=O)(=O)NC3=NCCCCC3)c2)nc2ccccc2c1=O	24	0	0	0	0	0
O=C1c2ccccc2NC(c2ccccc2)N1Cc1ccccc1 (stereo not drawn)	0	0	0	0	0	0
COc1ccc(Cc2c(C3CCCCC3)nc3c(Cl)cc(C(F)(F)F)cn23)c(C)c1	0	0	0	0	0	0
CC(CCC(C)C(C)(C)C)[C@@H]1CC[C@H]2C3C[C@H](OS(O)(=S)=S)[C@H]4C[C@H](OS(O)(=S)=S)[C@@H](OS(O)(=S)=S)C[C@]4(C)[C@H]3CC[C@]12C (stereo partly drawn) (tested in a mixture with another compound)	0	80.7	51.1	0	0	0
N=c1sc2ccccc2n1-c1ccccc1	0	0	0	0	27	0
COc1ccc(S(=O)(=O)N(C)CC(=O)Nc2ccccc2OC)cc1	0	0	34	0	0	0
O=C(CCNS(=O)(=O)c1ccc(Br)cc1)N1CCN(c2ccccc2O)CC1	0	0	0	0	0	0
COc1ccccc1OC(C)C(=O)Nc1nc(-c2ccc(S(=O)(=O)N3CCOCC3)cc2)cs1 (stereo not drawn)	0	0	0	0	0	0
O=C(NNc1ccccc1)NC(Cc1ccccc1)C(=O)O (stereo not drawn)	0	0	0	0	0	0
Clc1ccc(Nc2ccc(NCc3ccccc3)nn2)cc1	0	50	0	0	0	0
Cc1cc(/C=C2\C(=N)N3N=C(S(C)(=O)=O)SC3=NC2=O)c(C)n1Cc1ccccc1	0	0	0	0	0	0
Cc1csc2ncnc(N3CCN(C(=S)Nc4ccc(C(F)(F)F)cc4)CC3)c12	0	0	0	0	0	0
COc1ccc(-c2csc(NC(=O)c3cc(C)oc3C)n2)cc1OC	0	0	0	0	0	0
NC(=O)CCN1CCN(CCOC2Cc3cc(Cl)ccc3Sc3ccccc32)CC1 (stereo not drawn)	0	0	0	0	28	0
Cc1ccc(-c2nn(CCC(=O)O)cc2/C=C\C(=O)c2ccc(Br)cc2)cc1	23	0	0	0	0	19
O=c1c2ccccc2[nH]c(=S)n1CCN1CCN(Cc2ccccc2)CC1	0	0	0	0	0	0
CN(C/C=C/c1ccccc1[N+](=O)[O-])Cc1ccccc1	0	0	35.3	0	0	0
CCCn1c(N)c(N(CCOC)C(=O)CSc2cc(C)c3ccccc3n2)c(=O)[nH]c1=O	0	0	0	0	0	0
O=C(CSc1nnnn1-c1cccnc1)Nc1ccccc1F	0	0	0	0	0	0
SMILES	M5 PAM	M4 ag	CHRM4 antagonist	CHRM5 agonist	M5 antag	M4 PAM
CCCCN(C(=O)CCC(=O)Nc1cc(C)on1)C(C(=O)NC1CCCC1)c1ccc(F)cc1 (stereo not drawn)	19.6	0	0	0	0	0
COc1cccc(OCc2cc(C(=O)N3CCN(C4CCCC4)CC3)no2)c1	0	0	0	0	29.4	0
O=C(Nc1ccc(F)cc1)c1nc(S(=O)(=O)Cc2ccccc2)ncc1Cl	0	0	35.7	0	0	0
CC(C1CC2CCC1C2)n1c(-c2ccco2)n[nH]c1=S (stereo not drawn)	0	0	0	0	28.9	0
Cc1[nH]c2ccc3ncccc3c2c1C	0	0	0	0	0	0
CC(=O)Nc1ccc(NC(=S)NC(=O)C2CC2)cc1	0	0	0	0	0	25
COc1ccc(Cl)cc1NS(=O)(=O)c1cccc(C(=O)NC2CCN(Cc3ccccc3)CC2)c1	0	0	32	0	0	0
O=S(=O)(Nc1ccc(Br)cn1)c1ccc2ccccc2c1	0	0	0	0	0	0
CCOC(=O)C1=C(C)OC(N)=C(C#N)C1c1cc(F)ccc1F (stereo not drawn)	0	0	30.3	0	0	0
COc1cc(/C=C/C(=O)O)cc(S(=O)(=O)Nc2cc(Cl)c(Cl)cc2Cl)c1OC	0	0	0	0	0	0

Bioassay records from PubChem.
